OX1R antag-1 – antagonists of human orexin 1 receptor (OX1R). 330,000 tested, 1.8% active. OX1R-expressing cells, FRET antagonist read-out. inhibition, % at 6.6 µM; in the data active means inhibition mostly above about 38%, no sharp cut-off; inactive means mostly below about 40%
OX1R antag-2 – OX1R (HCRTR1) antagonists, primary screen, fluorescence, CHO/OX1R cells, Fluo-8 calcium, orexin A. 330,000 tested, 0.43% active. Fluo-8 calcium fluorescence. inhibition, % at 5 µM. Orexin/Hypocretin receptor type 1 (Homo sapiens), O43613. AID 434989, 2010;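 active means inhibition above its plate's threshold, mean inhibition of all tested compounds on the plate plus 3 SD, cut at about 37% in these data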
CHO parental Ca – ATP-evoked calcium signal inhibitors, parental CHO, primary screen, counter-screen for OX1R antagonist project, cell-based, fluorescence, Fluo-8 calcium dye | inhibition, % at 5.6 µM | parental CHO-K1, ATP-induced calcium, Fluo-8 fluorescence | AID 463079, 2010 | 330,000 tested, 0.63% active;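 active means inhibition above that plate's mean sample inhibition plus 3 SD, cut at about 26% in these data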
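Material: Parental CHO cells | Reagent: ATP | Compound dosing: Single nominal dose of 5.6 µM per compound | Detection: Intracellular calcium via Fluo-8 no-wash fluorescent dye | Read-out: % inhibition of ATP-induced calcium mobilization | Benchmarks: Low control ATP plus DMSO, high control DMSO only | Replicates: Singlicate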
TAAR1 antag – human TAAR1 antagonists, primary screen, Fluo-8 calcium fluorescence, CHO RD-HGA16 cells; Trace amine-associated receptor 1 (Homo sapiens), Q96RJ0; antagonist; inhibition, % at 3 µM; 360,000 tested, 1.5% active; AID 624466, 2012;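 active means inhibition above a per-plate cutoff, the mean inhibition of test compounds on that plate plus 3 SD, cut at about 49% in these data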
Target sequence (Q96RJ0 whole entry, looked up): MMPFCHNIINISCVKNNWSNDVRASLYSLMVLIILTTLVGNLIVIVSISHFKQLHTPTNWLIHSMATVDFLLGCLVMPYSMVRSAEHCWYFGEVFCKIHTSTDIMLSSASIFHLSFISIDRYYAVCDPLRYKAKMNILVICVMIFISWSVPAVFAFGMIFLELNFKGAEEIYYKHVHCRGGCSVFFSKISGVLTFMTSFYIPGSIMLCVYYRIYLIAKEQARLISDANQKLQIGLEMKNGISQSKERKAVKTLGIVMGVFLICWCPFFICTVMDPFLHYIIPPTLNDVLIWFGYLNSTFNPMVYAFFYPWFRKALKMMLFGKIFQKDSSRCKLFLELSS
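Test system: CHO RD-HGA16 cells bearing hTAAR1 | Reagent: β-PEA, EC80 | Compound dosing: 3 µM, single point | Schedule: Dye loading 75 min at 37 °C, then 30 min room temperature | Signal: Calcium fluorescence with Fluo-8 | Evaluation: Percent inhibition of PEA-evoked calcium signal, max/basal emission ratio | Control set: DMSO-only wells and EC80 β-PEA-stimulated wells | Repeats: Singlicate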
TAAR1 agonist – human TAAR1 agonists, primary screen, Fluo-8 calcium fluorescence, CHO RD-HGA16 cells. Trace amine-associated receptor 1 (Homo sapiens), Q96RJ0. vehicle wells 0%, saturating PEA agonist 100%. activation, % at 3 µM. 360,000 tested, 0.99% active. AID 624467, 2012;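 active means activation above the mean activation of all test compounds in the run plus 3 SD, cut at about 38% in these data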
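Benchmarks: low control DMSO, high control PEA (EC100); System: CHO RD-HGA16 cells carrying human TAAR1 plus Gα16; Detection: Fluo-8 fluorescence, 5 s baseline then 140 s kinetic read; Schedule: 17-24 h plating, Fluo-8 75 min 37 °C, 30 min RT; Read-out basis: % activation from peak over basal fluorescence ratio, DMSO-to-PEA scaled.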
Hits are given with their value; – = inactive; · = no result given. Hits are enriched below; roughly 3.9% of the tested compounds scored in any of these assays.

SMILES	OX1R antag-1	OX1R antag-2	CHO parental Ca	TAAR1 antag	TAAR1 agonist
Cc1ccc(Cn2nc(C(=O)Nc3ccc(Br)cc3)cc2C)cc1	–	–	50	–	–
O=C(N/N=C/c1c(O)n(-c2ccccc2)c(=S)[nH]c1=O)c1ccccc1	–	–	–	–	–
Oc1ccccc1-[n+]1c(-c2ccccc2)cc(-c2ccccc2)cc1-c1ccccc1	–	–	–	51	–
O=C(C1CCCN(S(=O)(=O)c2cccc3nsnc23)C1)N1CCC2(CC1)OCCO2 (stereo not drawn)	41	–	–	–	–
C/C(=C\c1ccc(N(C)C)cc1)[N+](=O)[O-]	–	–	–	–	–
CC1CC(C)CN(CC(=O)c2ccc(OC(F)F)cc2)C1 (stereo not drawn)	–	–	–	–	42
CCN1C[C@]2(COC)CC[C@H](O)[C@]34C1[C@](O)([C@@H](OC)[C@H]23)[C@@]1(O)C[C@H](OC)[C@H]2C[C@@H]4[C@@H]1[C@H]2OC	–	–	–	–	–
[O-]c1ccccc1-[n+]1c(-c2ccccc2)cc(-c2ccccc2)cc1-c1ccccc1	–	–	48	–	–
C=C(C)C(Cc1c(OC)ccc(C(=O)/C=C/c2ccc(O)cc2)c1O)OO (stereo not drawn)	–	–	–	54	–
COc1ccc(-n2nnnc2C(CCSC)N2CCC3(CC2)C(=O)NCN3c2ccccc2)cc1 (stereo not drawn)	·	·	·	51	–
CN(C)C1C(=O)C(C(N)=O)=C(O)C2(O)C(=O)C3=C(O)c4c(O)cccc4C(C)(O)C3C(O)C12 (stereo not drawn)	–	–	–	–	–
O=c1[nH]c2ccccc2n1C1CCN(C(c2cc3ccccc3o2)c2nnnn2-c2ccc3c(c2)OCCO3)CC1 (stereo not drawn)	·	·	·	66	–
O=C(N/N=C\C1C(=O)NC(=S)N(c2ccccc2)C1=O)c1ccc(O)cc1 (stereo not drawn)	46	–	–	–	–
COc1cc2c(cc1OC)CN(c1ccc([N+](=O)[O-])c(C(F)(F)F)c1)CC2	48	–	–	–	–
Fc1cccc(-c2ccc3c(c2)CN(c2cccc(Cl)c2)Cc2cnnn2-3)c1	·	·	·	–	–
COc1ccc(-[n+]2c(-c3ccccc3)cc(-c3ccc(C)cc3)cc2-c2ccccc2)cc1	–	–	45	–	–
CC(=O)C1=C(C)OC2=C(C(=O)CCC2)[C@@]12C(=O)N(C)c1ccccc12	·	·	·	–	–
O=[N+]([O-])c1ccc(Cl)c([N+](=O)[O-])c1	48	–	–	–	–
CS(=O)(=O)N1Cc2ccccc2-n2nncc2C1	·	·	·	–	–
COC(=O)C1=C(c2ccc(OC(F)(F)F)cc2)C[C@@H]2CC[C@H]1N2C(=O)NCc1ccco1	·	·	·	–	–
Cc1ccc(C(=O)N[C@@H](C)CN2C3=NC[C@@H](Cc4ccccc4)N3C[C@H]2Cc2ccc(O)cc2)cc1Br	–	–	–	–	–
CC1CCC(C(C)C)C(OC(=O)Cn2c(COc3ccccc3)[n+](C)c3ccccc32)C1 (stereo not drawn)	–	36	50	–	–
CNCC(O)c1cccc(OC(=O)c2ccccc2C)c1 (stereo not drawn)	–	–	–	–	–
N#CCCC#N	·	·	·	–	–
Cc1c(N=Nc2c(O)n(-c3ccc(Br)cc3)c(=O)[nH]c2=O)c(=O)n(-c2ccccc2)n1C	66	–	–	–	–
SMILES	OX1R antag-1	OX1R antag-2	CHO parental Ca	TAAR1 antag	TAAR1 agonist
COc1ccc(-c2ccc3c(c2)CN(C(=O)C(C)(C)C)Cc2cnnn2-3)cc1	·	·	·	–	–
CC(C)S(=O)(=O)N1Cc2ccc(Br)cc2-n2nncc2C1	·	·	·	–	–
CCOC(=O)C1(c2ccccc2)CCN(CCC(=O)Nc2ccc(OC)cc2)CC1	·	·	·	–	–
CC1(C)C[C@H]2C=C(C=O)[C@]3(C=O)C[C@]3(C)[C@H]2C1	–	40	69	–	–
CC(C)OC(=O)C1C(c2ccc(I)cc2)CC2CCC1N2C (stereo not drawn)	·	·	·	–	–
Cc1cc(N2CCNC[C@H]2C)ccc1N1CC[C@H](O)C1	·	·	·	–	–
O=C(O)c1cccc2nc3ccccc3nc12	48	–	–	–	–
O=c1c2ccccc2[se]n1-c1ccccc1	–	–	47	–	41
Cc1ccc(C(=O)N[C@@H](C)CN2C3=NC[C@H](Cc4ccccc4)N3C[C@H]2Cc2ccc(O)cc2)cc1Br	–	47	42	·	·
CCOC(=O)C1(c2ccccc2)CCN(CCC(=O)Nc2cccc(Br)c2)CC1	·	·	·	50	–
CNCC(O)c1cc(OCc2ccccc2)c(OCc2ccccc2)cc1F (stereo not drawn)	–	–	–	–	45
Cc1ccc(OC(=O)N(C)C[C@H]2OCc3cnnn3CCCC(=O)N([C@@H](C)CO)C[C@@H]2C)cc1	·	·	·	–	–
CN1CC[C@@H]2CN[C@H](c3ccccc3)C[C@@H]21	·	·	·	–	–
CN(C)c1ccc(/C=C/[N+](=O)[O-])cc1	58	–	–	–	40
Cc1ccccc1-[n+]1c(-c2ccccc2)cc(-c2ccccc2)cc1-c1ccccc1	–	–	54	–	–
COC(=O)c1ccccc1-n1c(C)nc2ccccc2c1=O	–	–	–	–	–
O=C(NCCN1CCC2(CC1)C(=O)NCN2c1ccccc1)c1cccs1	·	·	·	–	–
CN(C)CC(C(=O)Cc1ccccc1)c1ccccc1 (stereo not drawn)	·	·	·	–	–
O=c1c2ccccc2nc(-c2ccccc2)n1-c1ccccc1	–	–	–	–	–
Cc1c(N=Nc2c(O)[nH]c(=O)[nH]c2=O)c(=O)n(-c2ccccc2)n1C	–	–	–	–	–
N#CC(Br)Br	–	–	–	–	–
COc1ccc(-n2nnnc2C(c2cc3ccccc3o2)N2CCC(n3c(=O)[nH]c4ccccc43)CC2)cc1 (stereo not drawn)	·	·	·	51	–
O=C(NCCN1CCC2(CC1)C(=O)NCN2c1cccc(F)c1)c1ccc2ccccc2c1	·	·	·	106	83
CC(C)(OOC1(c2ccccc2)NC(=O)c2ccccc21)c1ccccc1 (stereo not drawn)	·	·	·	–	–
COC1CC=C2CCN3CCC4=C(CC(=O)OC4)C23C1 (stereo not drawn)	·	·	·	–	–
COc1ccc(-c2cc(-c3ccccc3)[n+](C)c(-c3ccccc3)c2)cc1	–	–	–	–	–
O=[N+]([O-])c1ccc(O)c([N+](=O)[O-])c1	69	–	–	–	–
O=[N+]([O-])c1cc(O)c(O)c([N+](=O)[O-])c1	–	–	–	–	–
COc1ccc(C(c2nnnn2-c2ccc(OC)cc2)N2CCC(n3c(=O)[nH]c4ccccc43)CC2)cc1 (stereo not drawn)	·	·	·	–	–

From PubChem BioAssay
